Experimental findings from ChEMBL document CHEMBL1157140, “Design and synthesis of trans 2-(furan-2-yl)vinyl heteroaromatic iodides with antitumour activity” (2008) are described below.

In general, GI50 refers to the concentration at which growth is held to half of that of the control. A low value points to greater sensitivity of the cells.

The assay concerns MCF7. Put plainly: Cytotoxicity against human MCF7 cells after 3 days by MTT assay. It is filed as functional. As to conditions: MCF7, 72 h. Put shortly:
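MCF7 cells kept in medium with heat-inactivated foetal bovine serum, 2 mM L-alanyl-L-glutamine and penicillin–streptomycin at 37 °C, 5% CO₂. Seeded at 5 × 10³ cells/0.33 cm², then dosed after 24 h at final 0.01–100. Incubated 3 days, then MTT read at 570 nm. Each point averages 8 wells; untreated cells serve as control.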
A general note: Formazan colour is commonly taken as a measure of viable cells.

`Cn1cc[n+](C)c1/C=C/c1ccc(-c2ccccc2Cl)o1`: the GI50 was 1380 nM.

In turn, `Cn1cc[n+](C)c1/C=C/c1ccco1` showed a GI50 of 100000 nM.

Take `C[n+]1ccccc1/C=C/c1ccco1`: the GI50 is 70800 nM.

`C(=C\c1ccco1)/c1cccc(/C=C/c2ccco2)n1` had a GI50 of 2510 nM.

On to `C[n+]1ccccc1/C=C/c1ccc(-c2ccccc2Cl)o1`, for which the GI50 was 2240 nM.

Consider `COc1ccc(-c2ccc(/C=C/c3n(C)cc[n+]3C)o2)cc1Cl`, for which the GI50 was 224 nM.

As for `COc1ccc(-c2ccc(/C=C/c3ccc4ccccc4[n+]3C)o2)cc1Cl`, the GI50 was 191 nM. This GI50 and that of the molecule before are within 1.5-fold of each other.

As for `C[n+]1c(/C=C/c2ccc(-c3ccc(Cl)cc3[N+](=O)[O-])o2)ccc2ccccc21`, it took 1740 nM to inhibit growth by half (GI50).

In turn, `Cc1ccc(/C=C/c2n(C)cc[n+]2C)o1` gave a GI50 of 33100 nM.

In the case of `C[n+]1c(/C=C/c2ccc(Br)o2)ccc2ccccc21`, halving of growth (GI50) required 3160 nM.

On to `Cn1cc[n+](C)c1/C=C/c1ccc(Br)o1`, for which the GI50 was 39800 nM.

In turn, `Cn1cc[n+](C)c1/C=C/c1ccc(-c2ccc(Br)cc2)o1` had a GI50 of 617 nM. Against the preceding molecule, the GI50 is about 65-fold lower.

Take `C[n+]1ccccc1/C=C/c1ccc(-c2ccc(Cl)cc2)o1`: the GI50 is 219 nM.

Take `C[n+]1ccccc1/C=C/c1ccc(-c2cc(Cl)ccc2Cl)o1`: the GI50 was 38 nM.

The molecule `Cn1cc[n+](C)c1/C=C/c1ccc(-c2ccc(Cl)cc2)o1` gave a GI50 of 631 nM.

Molecule `C[n+]1ccccc1/C=C/c1ccc(-c2cccc(Cl)c2)o1` showed a GI50 of 135 nM.

As for `C[n+]1ccccc1/C=C/c1ccc(-c2ccc(Cl)cc2Cl)o1`, the GI50 was 126 nM.

On to `C[n+]1ccccc1/C=C/c1ccc(-c2ccc(Cl)c(Cl)c2)o1`, for which growth was halved (GI50) at 380 nM. This GI50 lies about 3-fold higher than the previous one.

The molecule `C[n+]1ccccc1/C=C/c1ccc(Br)o1` showed a GI50 of 7940 nM. This GI50 is about 21-fold higher than that of the molecule before.

For `C[n+]1c(/C=C/c2ccc(-c3cccc(Cl)c3)o2)ccc2ccccc21`, the GI50 is 57.5 nM.

Molecule `Cn1cc[n+](C)c1/C=C/c1ccc(-c2cc(Cl)ccc2Cl)o1` gave a GI50 of 191 nM.

On to `C[n+]1c(/C=C/c2ccc(-c3ccc(Cl)cc3)o2)ccc2ccccc21`, for which halving of growth (GI50) required 126 nM.

Molecule `Cn1cc[n+](C)c1/C=C/c1ccc(-c2cccc(Cl)c2)o1` showed a GI50 of 1740 nM.

Molecule `COc1ccc(-c2ccc(/C=C/c3cccc[n+]3C)o2)cc1Cl` gave a concentration for 50% growth inhibition (GI50) of 66.1 nM.

Consider `C[n+]1ccccc1/C=C/c1ccc(-c2ccc(Br)cc2)o1`, for which the GI50 was 1000 nM.

As for `C[n+]1ccccc1/C=C/c1ccc(-c2cc(C(F)(F)F)ccc2Cl)o1`, halving of growth (GI50) required 331 nM.
